# ChEMBL document CHEMBL1138784, “Rational design, synthesis, and biological evaluation of bis(pyrimido[5,6,1-de]acridines) and bis(pyrazolo[3,4,5-kl]acridine-5-carboxamides) as new anticancer agents” (J Med Chem, 2004)
# What was measured:
# [1] = test system: MOLT-4; test: Percent growth of leukemia MOLT-4 cell line was determined at 10e-6 M concentration after 48 h of exposing; type: functional, Homo sapiens
# Summary of the method: (§1)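 NCI sulforhodamine B screen. Cells seeded by growth rate, 24 h drug-free, then 48 h exposure to 10^-8, 10^-6 or 10^-5 M. Protein-stain optical density expressed as percent growth relative to untreated control (100%); negative values indicate cell kill.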
# [2] = test system: LoVo; test: Cytotoxicity against doxorubicin resistant LoVo cell line was determined against 1 hour; type: functional, cell-based; settings: Homo sapiens
# Summary of the method: (§2)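 MTT assay on doxorubicin-sensitive LoVo and resistant LoVo/Dx cells, 24 h preincubation, then 1 h or 144 h drug exposure at 37 °C, 5% CO2. IC50 in nM. Resistance index is IC50 on LoVo/Dx divided by IC50 on LoVo.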
# [3] = test system: MKN-45; test: Cytotoxicity against human MKN45 cancer cell line was determined after 1 hr; type: functional, cell-based; settings: MKN-45, 1 h
# Summary of the method: (§3)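 MTT colorimetric assay. Cells seeded by growth characteristics and preincubated 24 h, then exposed to drug for 1 h or 144 h at 37 °C, 5% CO2. H460M, MKN45 and PC-3 were grown in RPMI 1640 with 10% FCS. HCT116 was grown in D-MEM with 10% FBS and 2 mM glutamine.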
# [4] = test system: DU-145; test: Percent growth of prostate DU-145 cell line was determined at 10e-8 M concentration after 48 h of exposing; type: functional, Homo sapiens
# [5] = test system: NCI-H460; test: Percent growth of lung NCI-H460 cell line was determined at 10e-6 M concentration after 48 hr of exposing; type: functional, Homo sapiens; summary of the method: as §1
# [6] = test system: HCT-116; test: Cytotoxicity against human HCT116 cancer cell line was determined after 1 hr; type: functional, cell-based; settings: HCT-116, 1 h; summary of the method: as §3
# [7] = test system: MCF7; test: Percent growth of breast MCF-7 cell line was determined at 10e-6 M concentration after 48 h of exposing; type: functional, Homo sapiens
# [8] = test system: OVCAR-4; test: Percent growth of ovarian OVCAR-4 cell line was determined at 10e-6 M concentration after 48 hr of exposing; type: functional, Homo sapiens; summary of the method: as §1
# [9] = test system: LoVo; test: Ratio of IC50 against sensitive LoVo cell line and that of doxorubicin resistance LoVo cell line was determined after 1 hr exposure; type: functional, Homo sapiens
# [10] = test system: MCF7; test: Percent growth of breast MCF-7 cell line was determined at 10e-8 M concentration after 48 hr of exposing; type: functional, Homo sapiens
# [11] = test system: 786-0; test: Percent growth of renal 786-O cell line was determined at 10e-5 M concentration after 48 hr of exposing; type: functional, Homo sapiens; summary of the method: as §1
# [12] = test system: 786-0; test: Percent growth of renal 786-O cell line was determined at 10e-8 M concentration after 48 h of exposing; type: functional, Homo sapiens; summary of the method: as §1
# [13] = test system: SW-620; test: Percent growth of colon SW-620 cell line was determined at 10e-6 M concentration after 48 hr of exposing; type: functional, Homo sapiens; summary of the method: as §1
# [14] = test system: PC-3; test: Cytotoxicity against human PC3 cancer cell line was determined after 1 hr; type: functional, cell-based; settings: PC-3, 1 h; summary of the method: as §3
# [15] = Percent growth of melanoma LOX IMV1 cell line was determined at 10e-6 M concentration after 48 hr of exposing; type: functional, Homo sapiens; summary of the method: as §1
# [16] = test system: SW-620; test: Percent growth of colon SW-620 cell line was determined at 10e-5 M concentration after 48 hr of exposing; type: functional, Homo sapiens; summary of the method: as §1
# [17] = test system: NCI-H460; test: Percent growth of lung NCI-H460 cell line was determined at 10e-8 M concentration after 48 hr of exposing; type: functional, Homo sapiens; summary of the method: as §1
# [18] = Cytotoxicity against human LoVo cancer cell line was determined after 144 hr; type: cell-based; summary of the method: as §2
# [19] = Cytotoxicity is determined as the concentration required to inhibit the growth of human colon adenocarcinoma (HT-29) cell line
# [20] = test system: DU-145; test: Percent growth of prostate DU-145 cell line was determined at 10e-6 M concentration after 48 hr of exposing; type: functional, Homo sapiens
# [21] = test system: MOLT-4; test: Percent growth of leukemia MOLT-4 cell line was determined at 10e-5 M concentration after 48 hr of exposing; type: functional, Homo sapiens; summary of the method: as §1
# [22] = test system: LoVo; test: Cytotoxicity against doxorubicin resistant LoVo cell line was determined against 144 hrs; type: functional, cell-based; settings: Homo sapiens; summary of the method: as §2
# [23] = test system: LoVo; test: Cytotoxicity against human LoVo cancer cell line was determined after 1 hr; type: functional, cell-based; summary of the method: as §2
# [24] = Cytotoxicity against human PC3 cancer cell line was determined after 144 hr; type: cell-based; settings: Cancer cell lines; summary of the method: as §3
# [25] = test system: SNB-19; test: Percent growth of CNS SNB-19 cell line was determined at 10e-5 M concentration after 48 hr of exposing; type: functional, Homo sapiens; summary of the method: as §1
# [26] = test system: OVCAR-4; test: Percent growth of ovarian OVCAR-4 cell line was determined at 10e-5 M concentration after 48 hr of exposing; type: functional, Homo sapiens; summary of the method: as §1
# [27] = test system: MOLT-4; test: Percent growth of leukemia MOLT-4 cell line was determined at 10e-8 M concentration after 48 hr of exposing; type: functional, Homo sapiens; summary of the method: as §1
# [28] = test system: OVCAR-4; test: Percent growth of ovarian OVCAR-4 cell line was determined at 10e-8 M concentration after 48 hr of exposing; type: functional, Homo sapiens; summary of the method: as §1
# [29] = Percent growth of melanoma LOX IMV1 cell line was determined at 10e-8 M concentration after 48 hr of exposing; type: functional, Homo sapiens; summary of the method: as §1
# [30] = Percent growth of melanoma LOX IMV1 cell line was determined at 10e-5 M concentration after 48 hr of exposing; type: functional, Homo sapiens; summary of the method: as §1
# [31] = test system: Nucleic Acid; test: Binding site preference is determined as the ratio of Poly (dA-dT)2 to Poly (dG-dC)2; type: nucleic-acid assay
# Summary of the method: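 Ethidium displacement fluorometry at pH 7.0 (10 mM Na2HPO4, 10 mM NaH2PO4, 1 mM EDTA) with 1.26 μM ethidium bromide and 1 μM [poly(dA-dT)]2 or [poly(dG-dC)]2, 20 °C. Ex 546 nm, em 595 nm, drug added serially from a DMSO stock. Preference taken from the [AT]/[GC] ratio of C50 values, counted significant only below 0.7 or above 1.3.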
# [32] = test system: NCI-H460; test: Percent growth of lung NCI-H460 cell line was determined at 10e-5 M concentration after 48 hr of exposing; type: functional, Homo sapiens; summary of the method: as §1
# [33] = test system: SNB-19; test: Percent growth of CNS SNB-19 cell line was determined at 10e-8 M concentration after 48 hr of exposing; type: functional, Homo sapiens; summary of the method: as §1
# [34] = test system: SNB-19; test: Percent growth of CNS SNB-19 cell line was determined at 10e-6 M concentration after 48 hr of exposing; type: functional, Homo sapiens; summary of the method: as §1
# [35] = test system: SW-620; test: Percent growth of colon SW-620 cell line was determined at 10e-8 M concentration after 48 hr of exposing; type: functional, Homo sapiens; summary of the method: as §1
# [36] = test system: DU-145; test: Percent growth of prostate DU-145 cell line was determined at 10e-5 M concentration after 48 hr of exposing; type: functional, Homo sapiens
# [37] = test system: 786-0; test: Percent growth of renal 786-O cell line was determined at 10e-6 M concentration after 48 h of exposing; type: functional, Homo sapiens; summary of the method: as §1
# [38] = test system: MCF7; test: Percent growth of breast MCF-7 cell line was determined at 10e-5 M concentration after 48 hr of exposing; type: functional, Homo sapiens
# [39] = Cytotoxicity against human HCT116 cancer cell line was determined after 144 hr; type: cell-based; settings: HCT-116, 144 h; summary of the method: as §3
compound,measurement,setting,value
CN(C)CCn1c(=O)c2ccc(NCCCN(C)CCCNc3ccc4c(=O)n(CCN(C)C)c(=O)n5c6ccccc6c(=O)c3c45)c3c(=O)c4ccccc4n(c1=O)c23,Growth,[1],-26%
same,IC50,[2],11 nM
same,IC50,[3],0.01 nM
same,Growth,[4],37%
same,Growth,[5],-22%
same,IC50,[6],0.72 nM
same,Growth,[7],0%
same,Growth,[8],-53%
same,Resistance index,[9],2.1
same,Growth,[10],31%
same,Growth,[11],-100%
same,Growth,[12],34%
same,Growth,[13],-25%
same,IC50,[14],4.1 nM
same,Growth,[15],-43%
same,Growth,[16],-89%
same,Growth,[17],13%
same,IC50,[18],0.31 nM
same,IC50,[19],< 0.1 nM
same,Growth,[20],-13%
same,Growth,[21],-71%
same,IC50,[22],3.1 nM
same,IC50,[23],5.2 nM
same,IC50,[24],1.6 nM
same,Growth,[25],-53%
same,Growth,[26],-77%
same,Growth,[27],9%
same,Growth,[28],15%
same,Growth,[29],25%
same,Growth,[30],-82%
same,Binding site preference,[31],25
same,Growth,[32],-95%
same,Growth,[33],32%
same,Growth,[34],7%
same,Growth,[35],26%
same,Growth,[36],-98%
same,Growth,[37],4%
same,Growth,[38],-96%
same,IC50,[39],0.1 nM
COc1cccc2c1C(=O)c1c(O)c3c(c(O)c1C2=O)C[C@@](O)(C(=O)CO)C[C@@H]3O[C@H]1C[C@H](N)[C@H](O)[C@H](C)O1 [DOXORUBICIN],IC50,[2],9100 nM
same,Resistance index,[9],11
same,IC50,[22],2300 nM
same,IC50,[23],810 nM
